The text below walks through data of article PMC2695835 (Bioorganic & medicinal chemistry, 2009).

Experiment [1] deals with T1, GIVA cPLA2 (Homo sapiens, UniProt P47712).
T1 sequence (P47712 1-749): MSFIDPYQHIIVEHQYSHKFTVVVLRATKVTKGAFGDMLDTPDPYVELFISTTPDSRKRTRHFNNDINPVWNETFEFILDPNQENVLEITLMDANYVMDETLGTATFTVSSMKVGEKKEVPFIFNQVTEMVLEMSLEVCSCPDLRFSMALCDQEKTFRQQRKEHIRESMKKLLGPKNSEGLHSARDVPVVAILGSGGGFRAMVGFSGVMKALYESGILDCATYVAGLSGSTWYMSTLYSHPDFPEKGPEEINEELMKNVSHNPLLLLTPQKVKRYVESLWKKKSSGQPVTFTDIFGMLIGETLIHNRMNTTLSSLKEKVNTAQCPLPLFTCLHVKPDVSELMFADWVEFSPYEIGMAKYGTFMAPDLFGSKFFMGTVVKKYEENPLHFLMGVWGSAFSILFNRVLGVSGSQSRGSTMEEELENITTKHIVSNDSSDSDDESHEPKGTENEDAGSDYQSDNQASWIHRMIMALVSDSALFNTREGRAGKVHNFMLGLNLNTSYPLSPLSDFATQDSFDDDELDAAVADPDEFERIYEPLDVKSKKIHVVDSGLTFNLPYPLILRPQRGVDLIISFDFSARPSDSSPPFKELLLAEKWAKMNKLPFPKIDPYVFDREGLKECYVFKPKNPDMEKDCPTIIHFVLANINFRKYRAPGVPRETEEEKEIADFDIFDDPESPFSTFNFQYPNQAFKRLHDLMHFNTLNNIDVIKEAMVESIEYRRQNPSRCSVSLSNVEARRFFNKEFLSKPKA
As to conditions: reference 2-oxoamide inhibitors; ref [15]; cited from earlier work.

A further experiment deals with T2, GVIA iPLA2 (Homo sapiens, UniProt O60733).
T2 sequence (O60733 1-806): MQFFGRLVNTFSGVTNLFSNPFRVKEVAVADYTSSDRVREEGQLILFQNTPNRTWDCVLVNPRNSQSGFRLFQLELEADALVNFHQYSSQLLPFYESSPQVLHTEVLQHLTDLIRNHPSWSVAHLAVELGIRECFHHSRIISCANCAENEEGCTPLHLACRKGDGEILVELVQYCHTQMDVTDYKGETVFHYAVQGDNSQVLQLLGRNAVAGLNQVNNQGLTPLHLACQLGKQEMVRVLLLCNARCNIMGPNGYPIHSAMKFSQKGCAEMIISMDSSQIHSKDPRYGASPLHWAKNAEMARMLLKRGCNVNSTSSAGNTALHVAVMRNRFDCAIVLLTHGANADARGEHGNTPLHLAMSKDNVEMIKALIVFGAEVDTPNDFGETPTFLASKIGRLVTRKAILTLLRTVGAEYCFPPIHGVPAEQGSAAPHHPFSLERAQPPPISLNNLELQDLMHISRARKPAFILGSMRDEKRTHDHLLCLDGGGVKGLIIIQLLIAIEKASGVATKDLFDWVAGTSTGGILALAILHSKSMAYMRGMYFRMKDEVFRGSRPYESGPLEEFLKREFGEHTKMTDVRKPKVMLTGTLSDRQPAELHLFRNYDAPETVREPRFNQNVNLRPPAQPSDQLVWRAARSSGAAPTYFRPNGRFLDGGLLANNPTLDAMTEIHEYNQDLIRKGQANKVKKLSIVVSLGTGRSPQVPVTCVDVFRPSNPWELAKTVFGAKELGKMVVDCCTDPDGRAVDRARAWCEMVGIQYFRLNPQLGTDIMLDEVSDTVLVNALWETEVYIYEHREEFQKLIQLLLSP
As to conditions: reference 2-oxoamide inhibitors; ref [15]; cited from earlier work.

Experiment [2] addresses T1, GIVA cPLA2. Description: In vitro GIVA cPLA2 inhibition, mixed micellar modified Dole assay. The class given is biochemical. As to conditions: mole fraction of inhibitor in total substrate interface required to inhibit the enzyme by 50%; mixed micelles.
The subject of the next experiment is RAW 264.7 macrophages. It counts as cell-based. Conditions: Mus musculus; for IC50: RAW264.7, read-out: IC50 for the inhibition of arachidonic acid release, RAW 264.7 cells stimulated with Kdo2-Lipid A, concentration for half maximal inhibition of the maximum inhibition observed; for inhibition at 25 µM: RAW264.7, read-out: AA Release Inhibition (%). The method, boiled down:
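Mouse RAW 264.7 macrophages were grown in DMEM with 10% FBS, 2 mM glutamine, penicillin/streptomycin and non-essential amino acids at 37 °C in 5% CO2. Cells were seeded at 2 × 10^6 per well and left to adhere overnight. Test compound (25 μM) was added 30 min before Kdo2-Lipid A, and supernatants were collected 1 h later. AA was extracted, quantified by HPLC-MS and normalized to cell number by DNA quantitation.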

Several values for one entry are separate records, joined by “and”; a condition that tells them apart may be missing. Identical values can stand only once. Like-named read-outs stand apart in the source and are kept apart here. Marks after values point to notes of the source that are not given here.

As for `CCCCCCCCCCCCCCC(=O)C(=O)NCCCC(=O)CO` [AX006], at GIVA cPLA2 [1], the “GIVA cPLA2 XI(50)” value is 0.024 mole fraction and 0.024 ± 0.015 ^b mole fraction.
As for `CCCCCCCCCCCCCCC(=O)C(=O)NCCCC(=O)COCC` [AX048], the “GIVA cPLA2 XI(50)” value on GIVA cPLA2 [1] is 0.022 ± 0.009 ^b mole fraction. The “GVIA iPLA2 XI(50)” value at GVIA iPLA2 is 0.027 ± 0.009 ^b mole fraction.
As to `CCCCCCCCCCCCCCC(=O)C(=O)N[C@@H](CCCC)C(=O)NCC(=O)OC` [Compound 4a, (S)-Methyl 2-(2-(2-oxohexadecanamido)hexanamido)acetate], the “GIVA cPLA2 XI(50)” value on GIVA cPLA2 [2] amounted to 0.021 ± 0.009 mole fraction.
For `CCCCCCCCCCCCCCC(=O)C(=O)N[C@H](C(=O)NCC(=O)OC(C)(C)C)C(C)C` [Compound 8b, (S)-tert-Butyl 2-(3-methyl-2-(2-oxohexadecanamido)butanamido)acetate], the “GIVA cPLA2 XI(50)” value at GIVA cPLA2 [2] is 0.028 ± 0.015 mole fraction.
As for `CCCCCCCCCCCCCCC(=O)C(=O)N[C@@H](CCCC)C(=O)NCC(=O)O` [Compound 9a, (S)-2-(2-(2-Oxohexadecanamido)hexanamido)acetic acid], on GIVA cPLA2 [2], the “GIVA cPLA2 XI(50)” value was found to be 0.035 ± 0.014 mole fraction.
On to `CCCCCCCCCCCCCCC(=O)C(=O)N[C@H](C(=O)NCC(=O)O)C(C)C` [Compound 9b, (S)-2-(3-Methyl-2-(2-oxohexadecanamido)butanamido)acetic acid], for which, at GIVA cPLA2 [2], the “GIVA cPLA2 XI(50)” value turned out to be 0.061 ± 0.017 mole fraction.
On to `CCCCCCCCCCCCCCC(=O)C(=O)N[C@@H](CCCC)COCC(=O)O` [Compound 18, (S)-2-(2-(2-oxohexadecanamido)hexyloxy)acetic acid], for which, on GIVA cPLA2 [2], the “GIVA cPLA2 XI(50)” value is 0.017 mole fraction and 0.017 ± 0.002 mole fraction. Besides, in the experiment on RAW 264.7 macrophages, the 50% inhibitory concentration (IC50) (commonly the concentration needed to halve the response being measured) is approximately 2 µM.
As for `CCCCCCCCCCCCCCC(=O)C(=O)NCCCC(=O)O` [Compound 19], in the experiment on RAW 264.7 macrophages, the inhibition (in general, how much of the control response was suppressed) at 25 µM stood at 52 ± 5% and the 50% inhibitory concentration (IC50) is approximately 25 µM.
Regarding `CCCCCCCCCCC(=O)C(=O)N[C@@H](CCCC)CCC(=O)O` [Compound 20], in the experiment with RAW 264.7 macrophages, the inhibition at 25 µM was determined as 56 ± 6% and the IC50 worked out at 10 µM.
On to `CCCCCCCCCCC(=O)C(=O)N[C@@H](CCCC)C(=O)O` [Compound 21], for which the inhibition at 25 µM in the experiment with RAW 264.7 macrophages was 27 ± 6%.
In the case of `CCCCCCCCCCCCCCC(=O)C(=O)N[C@H](CCC(=O)O)CC(C)C` [Compound 25], the inhibition at 25 µM in the experiment with RAW 264.7 macrophages worked out at 62 ± 5%.
The same measure, in the same setting: in the case of `CCCCCCCCCCCCCCC(=O)C(=O)N[C@@H](CCCC)CCC(=O)O` [Compound 26] it was 79 ± 0.5%; in that of `CCCCCCCCCCCCCCC(=O)C(=O)N[C@H](/C=C/C=C/C(=O)O)CCCC` [Compound 28], 6 ± 10%.
`CCCCCCCCCCCCCCC(=O)C(=O)N[C@H](/C=C/C(=O)O)CCCC` [Compound 30]: in the experiment on RAW 264.7 macrophages, the inhibition at 25 µM was determined as 74 ± 8% and the 50% inhibitory concentration (IC50) is approximately 25 µM.
For `CCCCCCCCCCCCCCC(=O)C(=O)N[C@H](/C=C/C(=O)OCC)CCCC` [Compound 33], in the experiment on RAW 264.7 macrophages, the inhibition at 25 µM worked out at 16 ± 6%.
`CCCCCCCCCCCCCCC(=O)C(=O)NCCCCC(=O)OC(C)(C)C` [Compound 34]: the inhibition at 25 µM with RAW 264.7 macrophages was 11 ± 6%.
With `CCCCCCCCCCCCCCC(=O)C(=O)N[C@@H](CCCC)CCCC(=O)O` [Compound 35], in the experiment on RAW 264.7 macrophages, the inhibition at 25 µM was 59 ± 4% and the IC50 came to 7 µM.
Take `CCCCCCCCCCCCCCC(=O)C(=O)NCC(=O)OC` [Compound 37]: the inhibition at 25 µM with RAW 264.7 macrophages stood at 30 ± 2%.
